According to PMC11617404 (iScience, 2024):

Assays:
HYlight [1] = target: T1, HYlight (Bacillus subtilis, UniProt O32253); experiment: Titration of purified HYlight with oligomycin or 2-DG; format: binding; settings: increasing concentrations, Figure S1E
HepG2 cells [2] = experiment: ECAR and OCR during glycolytic stress test; format: cell-based, human; settings: 1 h glucose starvation, 10 mM glucose, 10 μM oligomycin, 100 mM 2-DG
Method in brief: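 HepG2 cells in Seahorse plates were transfected the next day with the sensor or its null variant. At 24 h they were glucose-starved for 1 h in XF DMEM (pH 7.4, 2 mM glutamine, no glucose, no phenol red) in a CO2-depleted incubator, and the medium was renewed. Additions: 10 mM glucose, 10 μM oligomycin, then 100 mM 2-DG in two 50 mM steps. OCR (pmol O2/min) was normalized to cell number by BCA protein assay; n = 3.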

HepG2 cells [3] = experiment: Gluconeogenesis induction with FBP1 or PFK inhibition, HYlight imaging; format: cell-based, human
Method in brief: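 HepG2 cells were kept in DMEM Glutamax with 25 mM lactate and 0.65 mM pyruvate. After transfection, 50 μM dexamethasone and 100 nM glucagon were added; normal medium served as comparison. The PFK inhibitor (20 μM) was given 24 h before the assay, and the FBP1 inhibitor (20 μM) acutely. After 1 h glucose starvation, cells were imaged with dexamethasone and glucagon (60 min each), FBP1 inhibitor (30 min), then 15 mM glucose (25 min). Read-out was 488/405 nm ratio; n ≥ 3, 50 cells each.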

HYlight [4] = target: T1, HYlight; experiment: Dihydroxyacetone phosphate competition assay on purified HYlight; format: binding; settings: purified HYlight in the presence of 100 μM FBP, Figure 5D
Method in brief: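 Protein was IPTG-induced (0.5 mM, overnight, 30°C), purified by Ni2+ affinity and size exclusion, and used at 200 nM. DHAP was titrated with or without 100 μM FBP, and with or without cytosolic ionic strength (140 mM K+, 12 mM Na+) plus a metabolic mix. Excitation was scanned 350–520 nm with emission at 560 nm, 25°C. Ratio R = F500/F400, ΔR/R0 = (Rt−Rt=0)/Rt=0; n = 3.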

HYlight [5] = target: T1, HYlight; experiment: Titration of purified recombinant HYlight, excitation ratio F500/F400; format: binding; settings: for maximum fluorescence ratio: purified HYlight, titration from low μM to mM range, Figure 5C; for average fluorescence ratio: 1 μM FBP, Figure 6D; for maximum ratiometric value (fluorescence ratio): Figure 6A; for fluorescence ratio (maximum): Figure 7A
Method in brief: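 Purified sensor (200 nM) was scanned at excitation 350–520 nm, emission 560 nm, 25°C, with ratio F500/F400. For ionic strength, protein in TBS (0 mM NaCl, 50 mM Tris-HCl pH 7.6) was titrated with FBP and NaCl 0–150 mM. The buffer series compared 25 mM MES/CHES/HEPES, PBS and Britton-Robinson pH 8, pH-adjusted with NaOH; n = 3.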

[6] = system: primary mouse hepatocytes; experiment: Hypoxia induction assay; format: cell-based; settings: 1 mM overnight, 1 h starvation
Method in brief: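 Transfected primary mouse hepatocytes received 1 mM DMOG 24 h before and during the assay, with DMSO as blank. After 1 h glucose starvation they were given 20 mM glucose (35 min), a further 20 mM glucose (10 min), then 100 mM 2-DG (10 min), with the 488/405 nm ratio recorded.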

HepG2 cells [7] = experiment: Hypoxia induction assay; format: cell-based, human; settings: 1 mM overnight, 1 h starvation
Method in brief: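 Transfected HepG2 cells received 1 mM DMOG 24 h before the assay, kept throughout, with DMSO as blank. After 1 h glucose starvation, cells were imaged for 30 min after 10 mM glucose, following the 488/405 nm ratio. n ≥ 5, 50 cells per replicate.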

HYlight [8] = target: T1, HYlight; experiment: Metal binding assay on purified HYlight; settings: 150 mM NaCl or KCl, 0.1 mM EDTA
HepG2 cells [9] = experiment: FBP added to the media of non-permeabilized HepG2 cells expressing HYlight; format: cell-based, human; settings: intact HepG2 cells, increasing FBP in the media, no saponin
FBPase-1 = FBPase-1 for FBP, gluconeogenic conditions; cited from earlier work
aldolase = settings: cited from earlier work
[10] = FBP quantification with HYlight in primary mouse hepatocytes; format: cell-based
Method in brief: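 Hepatocytes were transfected with HYlight plasmid 2 h after seeding; medium was replaced 12 h later. Cells were glucose-starved 1 h in glucose-free Seahorse XF DMEM (pH 7.4, 2 mM glutamine), then given 10 mM glucose. Confocal 488/405 ratios were normalized to post-2-DG values and read against an in vitro FBP curve (ΔR/R10) mimicking ionic strength and metabolic competition. n = 3, ≥50 cells each.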

PFK-1 = PFK-1 toward FBP; ref BRENDA:EC2.7.1.11; Zheng and Kemp[47]; cited from earlier work
HYlight [11] = target: T1, HYlight; settings: cited from earlier work
[12] = system: HepG2, HLE, and Huh6 cells; experiment: Glucose titration, HYlight confocal imaging in hepatoma cell lines; format: cell-based, human
Method in brief: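 Hepatoma lines expressing codon-optimized cytosolic sensor (Lipofectamine, medium changed at 24 h) were glucose-starved for 1 h in XF DMEM pH 7.4 without glucose. They were imaged 10 min, then given increasing glucose every 10 min up to 40 mM, then 50 mM 2-DG. The 488/405 nm confocal ratio was min-max normalized, and the Hill coefficient was taken from ratio versus glucose; n = 3, ≥50 cells each.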

[13] = system: primary mouse hepatocytes; experiment: Glucose titration, HYlight confocal imaging in primary mouse hepatocytes; format: cell-based; settings: 1 h glucose starvation, glucose 0–40 mM added every 10 min
Method in brief: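 Hepatocytes were isolated by two-step collagenase perfusion via the vena cava and cultured in William's medium with 10% FBS and 10 mM HEPES. They were transfected 2 h after seeding, with medium changed at 12 h. After 1 h starvation in glucose-free XF DMEM pH 7.4, cells were imaged 10 min, given glucose in steps every 10 min to 40 mM, then 100 mM 2-DG. The 488/405 nm ratio was recorded; n = 3, ≥50 cells each.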

HLE cells = experiment: Glycolytic stress test, HYlight confocal imaging in HLE cells; format: cell-based, human; settings: after the addition of 10 mM glucose
Method in brief: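 Transfected HLE cells were glucose-starved for 1 h in XF DMEM pH 7.4 (2 mM glutamine, no glucose) and imaged 10 min. They then received 10 mM glucose for 30 min, 2.5 μM oligomycin for 30 min and 50 mM 2-DG for 30 min. The 488/405 nm ratio was followed over time and min-max normalized.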

HYlight [14] = target: T1, HYlight; experiment: Phosphate titration assay on purified HYlight; format: binding
Method in brief: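 Purified sensor (200 nM) or null variant was tested in SEC buffer pH 8 with TBS or PBS. Separately, 200 mM Sorensen's phosphate pH 8 was titrated from the nM to mM range into sensor in 50 mM Tris pH 8, with or without 100 μM FBP, keeping conductivity constant. Excitation was scanned 350–520 nm, emission 560 nm, 25°C; read-out was the F500/F400 ratio change; n = 3.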

T1 sequence (O32253 96-340, other chains not shown): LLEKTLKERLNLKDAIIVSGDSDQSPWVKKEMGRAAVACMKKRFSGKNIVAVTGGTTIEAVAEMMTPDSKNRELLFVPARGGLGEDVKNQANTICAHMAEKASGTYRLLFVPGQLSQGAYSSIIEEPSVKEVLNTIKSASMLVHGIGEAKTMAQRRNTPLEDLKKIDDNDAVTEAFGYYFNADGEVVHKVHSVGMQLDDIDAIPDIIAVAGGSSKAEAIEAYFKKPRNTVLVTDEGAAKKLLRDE

## O=CC[C@@H](O)[C@H](O)[C@H](O)CO [2-DG, 2-deoxy-D-glucose]
HYlight [1]
  direct effect on ratiometric response of purified HYlight: do not directly interact with HYlight
HepG2 cells [2]
  change of oxygen consumption rate (OCR): increase in the OCR

## O=C(/C=C/c1cccnc1)c1ccncc1 [3PO, (2E)-3-(3-Pyridinyl)-1-(4-pyridinyl)-2-propen-1-one]
HepG2 cells [3]; 20 μM, 24 h treatment, gluconeogenic media
  decrease in FBP levels after glucose addition: not observed
HepG2 cells [3]; 20 μM, 24 h treatment, normal media
  FBP levels (HYlight ratio) after glucose addition: significant decrease in the FBP levels

## O=S(=O)(Nc1nc2cc(Cl)ccc2o1)c1cc(Cl)ccc1Cl [5-chloro-2-(N-(2,5-dichlorobenzenesulfonamide))-benzoxazole]
HepG2 cells [3]; 20 μM inhibitor, gluconeogenic medium, 15 mM glucose
  FBP level (HYlight ratio) after glucose addition: increase of FBP to levels comparable to those seen with standard media

## O=C(CO)COP(=O)(O)O [DHAP, dihydroxyacetone phosphate]
HYlight [4]
  DHAP concentration at which significant competition was observed: above 2.5 mM
HYlight [5]
  maximum fluorescence ratio: 0.75

## COC(=O)CNC(=O)C(=O)OC [DMOG, dimethyloxalylglycine]
[6]
  basal fluorescence (HYlight ratio): significant increase in basal fluorescence
  response to glucose (HYlight ratio): diminished or absent response to glucose
HepG2 cells [7]
  basal fluorescence (HYlight ratio): significant increase in basal fluorescence
  response to glucose (HYlight ratio): diminished or absent response to glucose

## O=C(O)CN(CCN(CC(=O)O)CC(=O)O)CC(=O)O [EDTA, ethylenediaminetetraacetic acid]
HYlight [8]
  effect on response and apparent KD value of HYlight for FBP: did not alter the response or the apparent KD value

## O=C(COP(=O)(O)O)[C@@H](O)[C@H](O)[C@H](O)COP(=O)(O)O [FBP, fructose 1,6-bisphosphate]
HepG2 cells [9]
  entry of FBP from the media into cells (HYlight ratio unchanged): could not cross the membrane
FBPase-1
  specificity constant: 23 mM⁻^1s⁻^1
aldolase; aldolase for FBP
  specificity constant: 4.7 mM⁻^1s⁻^1
[10]; after 10 mM glucose
  FBP concentration in primary mouse hepatocytes (HYlight): 21 µM
[10]; before glucose addition
  FBP concentration in primary mouse hepatocytes (HYlight): 15 µM
HYlight [5]; TBS with 0 mM NaCl
  average fluorescence ratio: 1.87
HYlight [5]; TBS with 150 mM NaCl
  average fluorescence ratio: 0.94
HYlight [5]; Britton-Robinson phosphate buffer
  maximum ratiometric value (fluorescence ratio): 1
HYlight [5]; CIS (140 mM KCl and 12 mM NaCl)
  fluorescence ratio (maximum): 3.5
HYlight [5]; CIS + metabolic mix solution
  fluorescence ratio (maximum): 3.5
HYlight [5]; MES-CHES-HEPES buffer
  maximum ratiometric value (fluorescence ratio): ~3
HYlight [5]; PBS
  maximum ratiometric value (fluorescence ratio): 2
HYlight [5]
  maximum fluorescence ratio: 2
HYlight [5]; working buffer, 125 mM NaCl
  fluorescence ratio (maximum): 2
PFK-1
  turnover rate: 111 s⁻¹

## [K+] [K^+]
HYlight [8]
  effect on response and apparent KD value of HYlight for FBP: did not alter the response or the apparent KD value

## [Na+] [Na^+]
HYlight [8]
  effect on response and apparent KD value of HYlight for FBP: did not alter the response or the apparent KD value

## O=P(O)(O)OC[C@H]1O[C@@](CO)(OP(=O)(O)O)[C@@H](O)[C@@H]1O [fructose 2,6-bisphosphate]
HYlight [11]
  binding to HYlight: can also bind

## OC[C@H]1OC(O)[C@H](O)[C@@H](O)[C@@H]1O (stereo partly shown) [glucose]
[12]; 1 h glucose starvation, glucose 0–40 mM added every 10 min
  glucose concentration needed for HYlight changes: 5 mM
[12]; HLE, HepG2, Huh6 cell lines and primary mouse hepatocytes, Figure 1C
  hill coefficient of HYlight ratio against glucose concentration: approximately 1
HepG2 cells [2]
  change of oxygen consumption rate (OCR): decrease in oxygen consumption
[13]
  glucose concentration after which HYlight changes were detected: 20 mM
HLE cells
  time to maximum HYlight response: 30 min

## O=CC(O)COP(=O)(O)O (stereo not shown) [glyceraldehyde 3-phosphate]
aldolase; aldolase toward glyceraldehyde 3-phosphate, ref BRENDA:EC4.1.2.13, Plater et al.[48]
  turnover rate: 8.2 s⁻¹

## CC[C@H]1/C=C/C=C/C[C@@H](C)[C@H](O)[C@@](C)(O)C(=O)[C@@H](C)[C@H](O)[C@@H](C)C(=O)[C@@H](C)[C@H](O)[C@@H](C)/C=C/C(=O)O[C@@H]2[C@H](C)[C@H](CC1)O[C@]1(CC[C@H](C)[C@H](C[C@@H](C)O)O1)[C@H]2C [oligomycin, Oligomycin A]
HYlight [1]
  direct effect on ratiometric response of purified HYlight: do not directly interact with HYlight
HepG2 cells [2]
  change of oxygen consumption rate (OCR): decrease in oxygen consumption

## phosphate
HYlight [14]; in the absence of FBP
  effect of phosphate titration on 500/400 fluorescence ratio: increase in the 500/400 fluorescence ratio
HYlight [14]; in the presence of 100 μM FBP
  effect of phosphate titration on fluorescence response: decrease in fluorescence response
